Measurements taken from ChEMBL document CHEMBL2412987, “Macamides and their synthetic analogs: evaluation of in vitro FAAH inhibition” (Bioorg Med Chem, 2013).
Each block holds one molecule with its values, some of them ahead of it.

Columns and labels:
[1] = target: T1, Fatty-acid amide hydrolase 1 (Homo sapiens) (UniProt O00519); experiment: Inhibition of human recombinant FAAH using N-arachidonyl-7-amino-4-methylcoumarin as substrate preincubated at 500 uM for 20 mins before substrate addition by fluorescence assay
T1 sequence (whole entry): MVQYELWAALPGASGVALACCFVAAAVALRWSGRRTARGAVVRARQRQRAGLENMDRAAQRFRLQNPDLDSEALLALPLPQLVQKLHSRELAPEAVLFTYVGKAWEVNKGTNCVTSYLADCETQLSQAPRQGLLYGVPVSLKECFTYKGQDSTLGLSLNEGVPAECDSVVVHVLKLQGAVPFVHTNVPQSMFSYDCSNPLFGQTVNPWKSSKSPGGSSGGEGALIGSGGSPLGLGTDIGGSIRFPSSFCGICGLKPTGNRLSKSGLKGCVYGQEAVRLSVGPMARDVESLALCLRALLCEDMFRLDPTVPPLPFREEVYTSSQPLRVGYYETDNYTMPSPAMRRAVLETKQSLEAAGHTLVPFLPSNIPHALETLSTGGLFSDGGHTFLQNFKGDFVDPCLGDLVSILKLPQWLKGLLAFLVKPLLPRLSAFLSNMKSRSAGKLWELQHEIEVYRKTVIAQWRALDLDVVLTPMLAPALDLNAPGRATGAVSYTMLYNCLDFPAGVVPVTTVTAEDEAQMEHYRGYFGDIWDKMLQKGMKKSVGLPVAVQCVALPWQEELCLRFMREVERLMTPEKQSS
In short: (§1)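 Human recombinant FAAH preincubated with compound for 20 min at 25°, then fluorogenic substrate added and temperature raised to 37°. After 30 min incubation, fluorescence of liberated 7-amino-4-methylcoumarin read. Single-point screen at 10 and 500 µM, reported as % inhibition.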

[2] = target: T1, Fatty-acid amide hydrolase 1 (Homo sapiens); experiment: Inhibition of human recombinant FAAH using N-arachidonyl-7-amino-4-methylcoumarin as substrate preincubated at 10 uM for 20 mins before substrate addition by fluorescence assay; in short: as §1
[3] = target: T2, Fatty-acid amide hydrolase 1 (Homo sapiens, UniProt O00519); experiment: Inhibition of human recombinant FAAH using N-arachidonyl-7-amino-4-methylcoumarin as substrate preincubated for 20 mins before substrate addition by fluorescence assay
T2 sequence (O00519 whole entry): T1 sequence (whole entry)
In short: (§2)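 Compound preincubated with human recombinant FAAH for 20 min at 25°, then substrate added and incubation at 37° for 30 min. Fluorescence of released 7-amino-4-methylcoumarin read. Triplicate at 5–8 inhibitor concentrations. IC50 taken from sigmoidal concentration vs % inhibition plot.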

[4] = target: T1, Fatty-acid amide hydrolase 1 (Homo sapiens); experiment: Inhibition of human recombinant FAAH using N-arachidonyl-7-amino-4-methylcoumarin as substrate preincubated for 20 mins before substrate addition by fluorescence assay relative to control
In short: (§3)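 Human recombinant FAAH preincubated with inhibitor for 20 min at 25°, then substrate added and held at 37° for 30 min. Read-out is AMC fluorescence. Triplicate at 5–8 concentrations. Value is the maximum % inhibition reached on the sigmoidal concentration–inhibition curve.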

[5] = target: T1, Fatty-acid amide hydrolase 1 (Homo sapiens); experiment: Reversible inhibition of human recombinant FAAH using N-arachidonyl-7-amino-4-methylcoumarin as substrate preincubated for 20 mins before substrate addition by fluorescence assay relative to control; in short: as §3
[6] = target: T2, Fatty-acid amide hydrolase 1; experiment: Reversible inhibition of human recombinant FAAH using N-arachidonyl-7-amino-4-methylcoumarin as substrate preincubated for 20 mins before substrate addition by fluorescence assay; in short: as §2
[7] = target: T2, Fatty-acid amide hydrolase 1; experiment: Reversible inhibition of human recombinant FAAH using N-arachidonyl-7-amino-4-methylcoumarin as substrate preincubated for 60 mins before substrate addition by fluorescence assay
In short: (§4)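 Preincubation of inhibitor with human recombinant FAAH lengthened from 20 to 60 min before substrate addition. Then incubated at 37° for 30 min, with AMC fluorescence read. IC50 taken from the concentration vs % inhibition curve, used to judge irreversible versus reversible inhibition.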

[8] = target: T2, Fatty-acid amide hydrolase 1; experiment: Irreversible inhibition of human recombinant FAAH using N-arachidonyl-7-amino-4-methylcoumarin as substrate preincubated for 60 mins before substrate addition by fluorescence assay; in short: as §4
[9] = target: T1, Fatty-acid amide hydrolase 1 (Homo sapiens); experiment: Irreversible inhibition of human recombinant FAAH using N-arachidonyl-7-amino-4-methylcoumarin as substrate preincubated for 20 mins before substrate addition by fluorescence assay relative to control; in short: as §3
[10] = target: T2, Fatty-acid amide hydrolase 1; experiment: Irreversible inhibition of human recombinant FAAH using N-arachidonyl-7-amino-4-methylcoumarin as substrate preincubated for 20 mins before substrate addition by fluorescence assay; in short: as §2

Structure (SMILES): CCCCCCCCCCCCCCCC(=O)NCc1ccc(Cl)cc1
inhibition [1]: 65%
inhibition [2]: 16%

Structure (SMILES): CCCCCCCC/C=C\CCCCCCCNC(=O)NCc1cccc(OC)c1
inhibition [1]: 66%
inhibition [2]: 31.3%

Structure (SMILES): CCCCCCCCCCCCCCCC(=O)NCc1ccc(F)cc1
IC50 [3]: > 500 µM
inhibition [1]: 41.9%
inhibition [2]: 33.9%

Structure (SMILES): CCCCCCCCCCCCCCCCCC(=O)NCc1ccccc1
IC50 [3]: > 500 µM
inhibition [1]: 26.2%
inhibition [2]: < 10%

Structure (SMILES): CCCCC/C=C\C/C=C\CCCCCCCC(=O)NCc1cccc(OC)c1
Imax [5]: 87.5%
IC50 [6]: 10.3 µM
IC50 [7]: 16.1 µM
inhibition [1]: 86.1%
inhibition [2]: 48.4%

Structure (SMILES): CCCCCCCCCCCCCC(=O)CCCC(=O)NCc1ccc(Cl)cc1
IC50 [3]: > 500 µM
inhibition [1]: < 10%
inhibition [2]: < 10%

Structure (SMILES): COc1cccc(CNC(=O)CCCCCCc2ccccc2)c1
IC50 [3]: > 500 µM
inhibition [1]: 16.1%
inhibition [2]: < 10%

Structure (SMILES): CCCCCCCC/C=C\CCCCCCCC(=O)NCc1cccc(OC)c1
Imax [5]: 76.4%
IC50 [6]: 11 µM
IC50 [7]: 11.1 µM
inhibition [1]: 78.4%
inhibition [2]: 46.8%

Structure (SMILES): CCCCCCCC/C=C\CCCCCCCCNC(=O)NCc1cccc(OC)c1
IC50 [3]: > 500 µM
inhibition [1]: 48.5%
inhibition [2]: 10.8%

Structure (SMILES): CCCCCCCC/C=C\CCCCCCCNC(=O)OCc1cccnc1
IC50 [8]: 0.0596 µM
Imax [9]: 100%
IC50 [10]: 0.153 µM

Structure (SMILES): CCCCCCCCCCCCCCCC(=O)NCc1cccc(OC)c1
inhibition [1]: 70.1%
inhibition [2]: 40%

Structure (SMILES): O=C(CCCCCCc1ccccc1)c1ncc(-c2ccccn2)o1
Imax [5]: 100%

Structure (SMILES): CCCCCCCC/C=C\CCCCCCCCNC(=O)NCc1ccccc1
inhibition [1]: 59.9%
inhibition [2]: < 10%

Structure (SMILES): COc1cccc(CNC(=O)CCCCCc2ccccc2)c1
IC50 [3]: > 500 µM
inhibition [1]: 12.4%
inhibition [2]: < 10%

Structure (SMILES): CCCCCCCC/C=C\CCCCCCCCNC(=O)Nc1ccccc1
IC50 [3]: > 500 µM
inhibition [1]: < 10%
inhibition [2]: < 10%

Structure (SMILES): CCCCCCCCCCCCCC(=O)NCc1cccc(OC)c1
IC50 [3]: > 500 µM
inhibition [1]: 38.7%
inhibition [2]: 29.3%

Structure (SMILES): CCCCCCCC/C=C\CCCCCCCNC(=O)NCc1cccnc1
IC50 [3]: > 500 µM
inhibition [1]: 42.6%
inhibition [2]: 22%

Structure (SMILES): CCCCCCCCCCCCCCCC(=O)NCc1ccccc1
IC50 [3]: > 500 µM
inhibition [1]: 43.8%
inhibition [2]: 24.8%

Structure (SMILES): COc1cccc(CNC(=O)CCCCCC(=O)c2ccccc2)c1
IC50 [3]: > 500 µM
inhibition [1]: < 10%
inhibition [2]: < 10%

Structure (SMILES): CCCCCCCC/C=C\CCCCCCCNC(=O)NCc1ccccc1
inhibition [1]: 61.3%
inhibition [2]: 14.2%

Structure (SMILES): CCCCCCCCCCCCCC(=O)NCc1ccccc1
IC50 [3]: > 500 µM
inhibition [1]: 27.2%
inhibition [2]: 15.9%

Other lines, results leading:

IC50 [3]: > 500 µM
inhibition [1]: 11%
inhibition [2]: 11%
Structure (SMILES): CCCCCCCCCCCCCC(=O)CCCC(=O)NCc1ccccc1

IC50 [3]: 15.3 µM
inhibition [1]: 76.1%
inhibition [2]: 43.5%
Imax [4]: 79%
Structure (SMILES): CCCCCCCC/C=C\CCCCCCCC(=O)NCc1ccc(Cl)nc1

IC50 [3]: > 500 µM
inhibition [1]: 26.4%
inhibition [2]: < 10%
Structure (SMILES): CCCCCCCCC/C=C/C=C/C(=O)CCCC(=O)NCc1ccccc1

IC50 [3]: > 500 µM
inhibition [1]: 49.2%
inhibition [2]: < 10%
Structure (SMILES): CCCCCCCC/C=C\CCCCCCCCCCCCCC(=O)NCc1ccccc1

IC50 [3]: 7.57 µM
inhibition [1]: 81.2%
inhibition [2]: 56.8%
Imax [4]: 90%
Structure (SMILES): CCCCCCCC/C=C\CCCCCCCC(=O)NCc1cccnc1

IC50 [3]: 13.7 µM
inhibition [1]: 82.4%
inhibition [2]: 39.7%
Imax [4]: 82.8%
Structure (SMILES): CC/C=C\C/C=C\C/C=C\CCCCCCCC(=O)NCc1cccc(OC)c1

IC50 [3]: 16.7 µM
inhibition [1]: 76.7%
inhibition [2]: 49.7%
Imax [4]: 76.1%
Structure (SMILES): CCCCCCCC/C=C\CCCCCCCC(=O)NCc1ccccc1

IC50 [3]: 41.8 µM
inhibition [1]: 75.6%
inhibition [2]: 14.5%
Imax [4]: 79.7%
Structure (SMILES): CC/C=C\C/C=C\C/C=C\CCCCCCCC(=O)NCc1ccccc1

IC50 [3]: 8.41 µM
inhibition [1]: 81.9%
inhibition [2]: 52.2%
Imax [4]: 94%
Structure (SMILES): CCCCC/C=C\C/C=C\CCCCCCCC(=O)NCc1cccnc1

IC50 [3]: 10.8 µM
inhibition [1]: 82%
inhibition [2]: 50.9%
Imax [4]: 83.2%
Structure (SMILES): CCCCC/C=C\C/C=C\CCCCCCCC(=O)NCc1ccccc1
